From PubChem BioAssay
A selection: hits, their analogues and other compounds. The true share with any hit is near 3.9%.
OX1R antag-1 = blocks the human orexin 1 receptor; OX1R-expressing cells, FRET antagonist read-out; inhibition, % at 6.6 µM; 1.8% of 330,000 active; in the data active means inhibition mostly above about 38%, no sharp cut-off; inactive means mostly below about 40%;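 further: 0% = agonist challenge alone and 100% = reference antagonist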
Target sequence (O43613 whole entry, looked up): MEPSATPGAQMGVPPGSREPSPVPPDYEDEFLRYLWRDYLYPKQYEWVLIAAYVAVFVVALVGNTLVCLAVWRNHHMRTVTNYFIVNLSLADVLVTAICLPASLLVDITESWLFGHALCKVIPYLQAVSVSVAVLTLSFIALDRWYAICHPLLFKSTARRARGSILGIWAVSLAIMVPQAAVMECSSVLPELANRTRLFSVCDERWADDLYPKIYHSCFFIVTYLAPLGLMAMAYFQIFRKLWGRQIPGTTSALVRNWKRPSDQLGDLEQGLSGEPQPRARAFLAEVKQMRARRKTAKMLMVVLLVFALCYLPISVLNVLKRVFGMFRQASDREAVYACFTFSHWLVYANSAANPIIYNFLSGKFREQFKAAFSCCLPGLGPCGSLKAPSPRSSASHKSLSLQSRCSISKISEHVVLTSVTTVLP
TAAR1 antagonist = antagonists of human TAAR1. AID 624466. 1.5% of 360,000 active. Q96RJ0. inhibition, % at 3 µM. CHO RD-HGA16 TAAR1, Fluo-8 calcium fluorescence, antagonist;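 active means inhibition above a per-plate cutoff, the mean inhibition of test compounds on that plate plus 3 SD, cut at about 49% in these data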;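 further: 0% = DMSO plus EC80 beta-PEA response and 100% = DMSO alone without agonist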
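Material: CHO RD-HGA16 cells bearing hTAAR1; compound dosing: one-point dosing, 3 µM nominal final; schedule: dye loading 75 min at 37 °C, then 30 min room temperature; measured by: calcium fluorescence with Fluo-8; control set: vehicle and agonist controls; replication: n of 1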
CHO parental Ca = counter-screen: ATP calcium response change in parental CHO cells; 0.63% of 330,000 active; parental CHO-K1, ATP-induced calcium, Fluo-8 fluorescence; inhibition, % at 5.6 µM; AID 463079;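 active means inhibition above that plate's mean sample inhibition plus 3 SD, cut at about 26% in these data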;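 further: 0% = ATP-challenged DMSO wells and 100% = DMSO wells without ATP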
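Assay system: parental CHO cells; Read-out basis: percent inhibition of ATP-evoked calcium rise, normalized to controls; Benchmarks: ATP and no-ATP DMSO wells; Compound dosing: single nominal dose of 5.6 µM per compound; Signal: Fluo-8 calcium dye fluorescence; Also added: ATP as calcium-mobilizing challenge; Repeats: singlicate.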
OX1R antag-2 = blocks the human orexin 1 receptor; O43613; CHO/OX1R cells, Fluo-8 calcium fluorescence, orexin A; inhibition, % at 5 µM; 0.43% of 330,000 active;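 active means inhibition above its plate's threshold, mean inhibition of all tested compounds on the plate plus 3 SD, cut at about 37% in these data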;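 further: 0% = orexin A challenge wells and 100% = SB-334867-A antagonist wells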
TAAR1 agonist = agonists of human TAAR1; activation, % at 3 µM; 0.99% of 360,000 active; Q96RJ0; CHO RD-HGA16 TAAR1, Fluo-8 calcium fluorescence; vehicle wells 0%, saturating PEA agonist 100%;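 active means activation above the mean activation of all test compounds in the run plus 3 SD, cut at about 38% in these data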
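Test system: RD-HGA16 (CHO) cells co-expressing Gα16 and hTAAR1 | Doses: Single dose, 3 µM | Schedule: 17-24 h seeding, 75 min 37 °C dye, 30 min RT | Evaluation: % activation from peak over basal fluorescence ratio, DMSO-to-PEA scaled | Technique: Kinetic Fluo-8 calcium fluorescence | Benchmarks: Low control DMSO, high control PEA (EC100)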
Active calls of the source: *.

Screening CCCOc1ccccc1OCC(=O)Nc1cc(Cl)ccc1-n1cncn1 returned OX1R antag-1 13, TAAR1 antagonist 6, CHO parental Ca -11, OX1R antag-2 -14 and TAAR1 agonist 7.
`Cn1nnnc1SCC(=O)Nc1cc(C(F)(F)F)ccc1N1CCOCC1` gave OX1R antag-1 12, TAAR1 antagonist -10, CHO parental Ca -15, OX1R antag-2 -18 and TAAR1 agonist -1.
For CCCNc1nc(Nc2ccc(C)c(Cl)c2)c2cnn(C)c2n1 the results were OX1R antag-1 3, TAAR1 antagonist -22, CHO parental Ca -17, OX1R antag-2 -31 and TAAR1 agonist 2.
Screening CCOC(=O)C1=C(C(=O)OCC)C2N(Cc3ccccc3)c3ccccc3[C@@]23C[C@@H](C(=O)OC)N(S(=O)(=O)c2ccc(C(F)(F)F)cc2)C3=N1 (some centres undefined) returned TAAR1 antagonist -25 and TAAR1 agonist 1.
Screening CCc1ccc(O)c(CNCCNCc2cc(CC)ccc2O)c1 returned OX1R antag-1 4, TAAR1 antagonist 24, CHO parental Ca -2, OX1R antag-2 -6 and TAAR1 agonist 42*.
`COc1ccc(NC(=O)CN2C(=O)NC3(CCCc4ccccc43)C2=O)c(OC)c1` (centres undefined) gave OX1R antag-1 7, TAAR1 antagonist 7, CHO parental Ca -18, OX1R antag-2 -17 and TAAR1 agonist 6.
COc1ccccc1N(CC(=O)N/N=C/c1c(O)ccc2ccccc12)S(C)(=O)=O was read as OX1R antag-1 69*, TAAR1 antagonist 39, CHO parental Ca -11, OX1R antag-2 -11 and TAAR1 agonist 19.
For CC(C)CC(=O)c1c(O)cc(O)c2c1OC1=C(C(=O)C(C)(C)C(=O)C1(C)C)C2CC(C)C (centres undefined) the results were TAAR1 antagonist 7 and TAAR1 agonist -1.
CCCCOCCCNC(=O)C[C@@H]1C[C@@]2(C(=O)OCC)CCCC=C2N(Cc2ccc3c(c2)OCO3)C1=O was read as TAAR1 antagonist -16 and TAAR1 agonist -1.
Screening COC(CNC(=O)C1CCN(S(=O)(=O)c2cccc3nsnc23)CC1)OC returned OX1R antag-1 36, TAAR1 antagonist -19, CHO parental Ca 1, OX1R antag-2 -8 and TAAR1 agonist 3.
`CC(=O)NC(c1ccco1)c1cc(Cl)c2ccccc2c1O` (centres undefined) gave OX1R antag-1 28, TAAR1 antagonist -10, CHO parental Ca -15, OX1R antag-2 11 and TAAR1 agonist 2.
Screening COc1ccc(N=CC2=C(Nc3ccc(OC)cc3)c3c(C)nn(-c4ccccn4)c3CC2)cc1 returned OX1R antag-1 20, CHO parental Ca 31* and OX1R antag-2 20.
`O=C(NNC(=O)c1cccc2ccccc12)c1ccc2c(c1)OCO2` gave OX1R antag-1 13, TAAR1 antagonist -36, CHO parental Ca -14, OX1R antag-2 -15 and TAAR1 agonist 2.
Screening Cc1cccc(OCC(=O)NCC(=O)N/N=C/c2cccs2)c1 returned OX1R antag-1 6, TAAR1 antagonist -5, CHO parental Ca -19, OX1R antag-2 -6 and TAAR1 agonist 9.
For c1ccc2c(c1)oc1c(-c3cccc4nccn34)cccc12 the results were TAAR1 antagonist -22 and TAAR1 agonist -1.
`Cc1cc2ncn(S(=O)(=O)c3ccc(S(N)(=O)=O)cc3)c2cc1C` gave TAAR1 antagonist 4 and TAAR1 agonist 0.
Screening COc1cccc(N2C(=O)CC(Nc3ccc(N4CCOCC4)cc3)C2=O)c1 (centres undefined) returned OX1R antag-1 39*, CHO parental Ca 5 and OX1R antag-2 -6.
`CNc1ccc(/C=C(\C#N)c2ccccn2)cc1[N+](=O)[O-]` gave OX1R antag-1 41, TAAR1 antagonist -3, CHO parental Ca 14, OX1R antag-2 7 and TAAR1 agonist 1.
Screening c1ccc(-c2csc3ncnc(NCC4COc5ccccc5O4)c23)cc1 (centres undefined) returned OX1R antag-1 40, TAAR1 antagonist 39, CHO parental Ca 79*, OX1R antag-2 18 and TAAR1 agonist 0.
Screening COc1ccc(-c2sc3ccccc3c2-c2ccc(OCCN(C)C)cc2)cc1 returned OX1R antag-1 2, TAAR1 antagonist 47, CHO parental Ca 50*, OX1R antag-2 70* and TAAR1 agonist 11.
For CCOC(=O)C1=C(Cc2ccc(F)cc2)C(=O)c2ccccc2C1=O the results were OX1R antag-1 21, TAAR1 antagonist 52*, CHO parental Ca -14, OX1R antag-2 -13 and TAAR1 agonist 31.
N#Cc1ccccc1NC(=O)CSc1nnc(-c2ccccc2O)n1-c1ccccc1 was read as OX1R antag-1 43*, TAAR1 antagonist 22, CHO parental Ca -15, OX1R antag-2 9 and TAAR1 agonist 11.
For O=c1[nH]ncc2c3ccccc3n(Cc3ccc(F)cc3)c12 the results were OX1R antag-1 21, TAAR1 antagonist -9, CHO parental Ca -13, OX1R antag-2 -9 and TAAR1 agonist 12.
For COc1ccc(OC)c(CCNC(=O)Cn2sc3nc(C)cc(C)c3c2=O)c1 the results were OX1R antag-1 20, CHO parental Ca 49* and OX1R antag-2 55*.
`Cc1nn(C(=O)CCC(=O)NCc2cccc(F)c2)c2ccccc12` gave OX1R antag-1 5, TAAR1 antagonist -2, CHO parental Ca 0, OX1R antag-2 4 and TAAR1 agonist 3.
For COc1cccc(OC)c1C(=O)Nc1ccc(Br)c(C(=O)c2ccccc2)c1 the results were OX1R antag-1 19, TAAR1 antagonist 53*, CHO parental Ca -22, OX1R antag-2 -26 and TAAR1 agonist -1.
CN(C(=O)COC(=O)CSc1ccc(C(N)=O)cc1[N+](=O)[O-])C1CCCCC1 was read as OX1R antag-1 47*, TAAR1 antagonist 7, CHO parental Ca -2, OX1R antag-2 -13 and TAAR1 agonist 4.
`Cc1noc(C)c1CSCC(=O)Oc1ccc(N(C)S(=O)(=O)c2ccc(Cl)cc2)cc1` gave OX1R antag-1 19, TAAR1 antagonist 53*, CHO parental Ca 12, OX1R antag-2 0 and TAAR1 agonist 5.
For N#Cc1ccccc1S(=O)(=O)N1CCNS(=O)(=O)c2ccccc21 the results were OX1R antag-1 11, TAAR1 antagonist -7, CHO parental Ca -8, OX1R antag-2 3 and TAAR1 agonist 3.
Screening c1ccc(C[n+]2csc3ccccc32)cc1 returned OX1R antag-1 8, TAAR1 antagonist -5, CHO parental Ca 29*, OX1R antag-2 1 and TAAR1 agonist 20.
`CN1CCN(S(=O)(=O)c2ccc(Sc3nc4ccccc4[nH]3)c3nsnc23)CC1` gave OX1R antag-1 163*, TAAR1 antagonist 10, CHO parental Ca -11, OX1R antag-2 -36 and TAAR1 agonist 8.
Screening COc1ccccc1N(CC(=O)NCCSc1ccccc1)S(C)(=O)=O returned OX1R antag-1 -4, TAAR1 antagonist -3, CHO parental Ca -12, OX1R antag-2 1 and TAAR1 agonist 1.
`OC(CNC1CCCCC1)CON=C1CCSc2c(Cl)cccc21` (centres undefined) gave TAAR1 antagonist 18 and TAAR1 agonist 40*.
